One series has as its system HT-22. The experiment in a line: Cytotoxicity against mouse HT-22 cells assessed as reduction in cell viability incubated for 18 hrs by MTT assay. In kind it is toxicity, cell-based. The settings on record: ht-22, 18 h.
Series [1] has as its target Amyloid-beta precursor protein (Homo sapiens) (UniProt P05067). Description: Inhibition of Amyloid beta (1 to 42 ) (unknown origin) disaggregation assessed as reduction in mature fibril at 50 uM preincubated with amyloid beta followed by compound addition and measured after 3 days by Thioflavin T based fluorescence assay. The settings on record: time 3.0 day.
The target is the same in series [2]. The experiment in a line: Inhibition of Amyloid beta (1 to 42 ) (unknown origin) aggregation at 0.5 to 50 uM incubated for 3 days followed by incandescent lamp irradiation by photo-induced cross-linking of unmodified proteins method. The settings on record: dose 0.5-50 µM, time 3.0 day. The method in brief:
(§1)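 Cross-linked Aβ products resolved on gels, imaged by fluorescence scanning and by silver staining. Band area quantified by densitometry and normalized to the 3-day aggregates, set as 100%.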

Series [3] shares this target. The experiment in a line: Inhibition of Amyloid beta (1 to 42 ) (unknown origin) disaggregation assessed as reduction in aggregation by measuring monomer band intensity at 0.5 to 50 uM incubated for 3 days followed by incandescent lamp irradiation by photo-induced cross-linking of unmodified proteins method. As to conditions: dose 0.5-50 µM, time 3.0 day. The method in brief:
as §1

For series [4] the target is unchanged. The experiment in a line: Inhibition of Amyloid beta (1 to 42 ) (unknown origin) aggregation assessed as fibrilization amyloid beta by measuring beta sheets at 1 to 50 uM incubated for 3 days by Thioflavin T based fluorescence assay. The settings on record: dose 1-50 µM, time 3.0 day.

Chain of Amyloid-beta precursor protein (Homo sapiens) (P05067 whole entry): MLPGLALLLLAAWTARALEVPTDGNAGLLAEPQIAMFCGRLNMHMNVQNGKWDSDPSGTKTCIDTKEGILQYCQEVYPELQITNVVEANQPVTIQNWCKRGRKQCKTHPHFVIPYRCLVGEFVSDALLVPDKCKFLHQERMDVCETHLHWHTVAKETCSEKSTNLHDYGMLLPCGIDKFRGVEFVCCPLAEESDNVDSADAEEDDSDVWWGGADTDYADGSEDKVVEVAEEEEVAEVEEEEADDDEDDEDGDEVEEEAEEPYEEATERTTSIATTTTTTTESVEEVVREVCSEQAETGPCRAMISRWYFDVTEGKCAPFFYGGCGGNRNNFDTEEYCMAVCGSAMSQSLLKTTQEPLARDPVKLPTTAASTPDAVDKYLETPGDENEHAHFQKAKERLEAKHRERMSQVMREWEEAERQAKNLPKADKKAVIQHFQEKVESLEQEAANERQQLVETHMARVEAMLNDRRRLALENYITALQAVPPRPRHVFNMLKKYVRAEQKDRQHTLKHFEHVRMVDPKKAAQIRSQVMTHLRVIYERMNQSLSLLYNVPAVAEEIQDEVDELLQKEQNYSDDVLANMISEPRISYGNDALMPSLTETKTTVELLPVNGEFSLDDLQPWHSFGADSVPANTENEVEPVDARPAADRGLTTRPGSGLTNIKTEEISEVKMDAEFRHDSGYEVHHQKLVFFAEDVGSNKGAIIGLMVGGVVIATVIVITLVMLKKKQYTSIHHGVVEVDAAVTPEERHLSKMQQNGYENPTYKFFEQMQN

Turning to `Clc1ccc(-c2nc3ccccc3c3cc4ccccn4c23)cc1`, in the series on HT-22, the Activity result is recorded as “Toxic”. As for `Brc1ccc(C2Nc3ccccc3-c3cc4ccccn4c32)cc1` (stereo unspecified), the Activity entry with HT-22 is “Toxic”. Same read-out and setting: to `COc1ccc(-c2nc3ccccc3c3c(I)c4ccccn4c23)cc1` belongs “Toxic”; to `COc1cccc(-c2nc3ccccc3c3cc4c(C)cccn4c23)c1`, “Toxic”. For the molecule `COc1cc(OC)cc(-c2nc3ccccc3c3cc4ccccn4c23)c1`, in the series on HT-22, the Activity result was “Toxic”. Take `Clc1ccc(-c2nc3ccccc3c3cc4ccccn4c23)s1`: in the series on HT-22, the Activity result is “Toxic”. The same measure, in the same setting: the result for `Cc1ccc2cc3c4ccccc4nc(-c4cccc5ccccc45)c3n2c1` reads “Toxic”; that for `COc1ccc(-c2nc3ccccc3c3cc4ccccn4c23)cc1OC`, “Toxic”; that for `c1ccc2c(-c3nc4ccccc4c4cc5ccccn5c34)cccc2c1`, “Toxic”. Still for that read-out and setting: the result for `Cc1cccn2c1cc1c3ccccc3nc(-c3cc4ccccc4o3)c12` reads “Toxic”; that for `CCOC(=O)c1c2c3ccccc3nc(-c3ccc(OC)c(OC)c3)c2n2ccccc12`, “Toxic”; that for `c1ccc2cc(-c3nc4ccccc4c4cc5ccccn5c34)ccc2c1`, “Toxic”. `Cc1ccc(-c2nc3ccccc3c3cc4c(C)cccn4c23)cc1`: in the series on HT-22, the Activity result is “Toxic”. On to `CN(C)c1ccc(-c2nc3ccccc3c3cc4ccccn4c23)cc1`, for which the inhibition is greater than 60% in series [1], 20% in series [2], 10% in series [3] and greater than 30% in series [4]. For the same molecule, the Activity result in the series on HT-22 is given as “Toxic”.

As for `COc1cc(OC)cc(-c2ccc3cc4c5ccccc5nc(-c5cccc6ccccc56)c4n3c2)c1`, the Activity result with HT-22 is given as “Toxic”. For the same molecule, the inhibition in series [4] was greater than 30%. As to `COc1ccc(-c2nc3ccccc3c3cc4ccccn4c23)cc1`, in the series on HT-22, the Activity entry is reported as “Toxic”. Same read-out and setting: to `Cc1cccn2c1cc1c3ccccc3nc(-c3cccc4ccccc34)c12` belongs “Toxic”. For `Cc1cccn2c1cc1c3ccccc3nc(-c3cc4ccccc4[nH]3)c12`, the inhibition is 40% in series [1] and greater than 30% in series [4]. In addition, the Activity entry in the series on HT-22 is “Toxic”.

Regarding `c1csc(-c2nc3ccccc3c3cc4ccccn4c23)c1`, the Activity result in the series on HT-22 is on record as “Toxic”.

On to `COC(=O)c1c2c3ccccc3nc(-c3ccc[nH]3)c2n2ccccc12`, for which the Activity entry in the series on HT-22 is listed as “Toxic”.

With `COc1ccc(-c2nc3ccccc3c3cc4ccc(-c5cc(OC)cc(OC)c5)cn4c23)cc1`, the Activity entry in the series with HT-22 is “Toxic”.

With `Cc1cccn2c1cc1c3ccccc3nc(-c3ccco3)c12`, in the series on HT-22, the Activity entry is reported as “Toxic”. `c1ccc(-c2nc3ccccc3c3cc4ccccn4c23)nc1`: the Activity result in the series with HT-22 is on record as “Toxic”. Consider `COc1ccc(-c2nc3ccccc3c3cc4c(C)cccn4c23)cc1OC`, for which the inhibition is 40% in series [1], 20% in series [2] and greater than 30% in series [4]. Further, in the series on HT-22, the Activity entry was “Toxic”. On to `Cc1cccn2c1cc1c3ccccc3nc(-c3cccc(F)c3)c12`, for which, in the series on HT-22, the Activity entry is reported as “Toxic”. Turning to `Brc1ccc2cc3c4ccccc4nc(-c4ccco4)c3n2c1`, the Activity entry in the series on HT-22 was “Toxic”. In series [4], the inhibition was greater than 30%. With `COc1ccc(-c2nc3ccccc3c3cc4ccc(Br)cn4c23)cc1OC`, the inhibition in series [1] was 40%; in series [2] it was 20%; in series [4], greater than 30%. Besides, the Activity result with HT-22 was “Toxic”.

For `Brc1ccc(-c2nc3ccccc3c3cc4ccccn4c23)cc1`, in the series with HT-22, the Activity result is reported as “Toxic”. Still for that read-out and setting: to `COc1ccc(-c2nc3ccccc3c3c(-c4ccc(F)cc4)c4ccccn4c23)cc1` belongs “Toxic”; to `c1ccc(-c2nc3ccccc3c3cc4ccccn4c23)cc1`, “Toxic”; to `COc1cccc(-c2nc3ccccc3c3cc4ccccn4c23)c1`, “Toxic”. Same read-out and setting: to `COc1cc(OC)cc(-c2nc3ccccc3c3cc4c(C)cccn4c23)c1` belongs “Toxic”.
